From ChEMBL document CHEMBL1126176, “Synthetic modification of a novel microbial ionophore: exploration of anticoccidial structure-activity relationships” (J Med Chem, 1992)

How the values were obtained:
[1] = species on record: Gallus gallus; experiment: Minimum concentration of the compound(ppm) in feed which provides control of Eimeria tenella lesions equivalent to noninfected, nonmedicated birds; assay type: functional
Procedure, shortened: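 Drug is given continuously in feed to E. tenella-infected birds from 1 day before infection. Birds are killed 6 days after infection and lesions are scored. The value is the lowest feed level (ppm) giving lesion control equal to noninfected, nonmedicated birds.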

[2] = species on record: Gallus gallus; experiment: In vitro concentration of compound to inhibit growth of Eimeria tenella by 50% […]; assay type: functional, organism-based
Procedure, shortened: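 E. tenella grown in vitro with drug. Growth is compared with nonmedicated controls. The value is the drug concentration (ppm) that inhibits growth by 50%.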

| Structure (SMILES) | MEC [1] [p.p.m.] | IC50 [2] [p.p.m.] |
| --- | --- | --- |
| CO[C@@H]1[C@@H](O[C@H]2CC[C@H](OC)[C@@H](C)O2)[C@H](C)[C@@](O)(C(C)C(=O)[O-])O[C@H]1[C@H](C)[C@H]1O[C@@]2(CC[C@@](C)([C@H]3CC[C@@](C)([C@@H]4O[C@@H]([C@H]5O[C@](C)(O)[C@H](C)C[C@@H]5C)C[C@@H]4O[C@H]4CC[C@H](OC)[C@@H](C)O4)O3)O2)C[C@H](O)[C@H]1C.[Na+] (stereo partly drawn) | 7.5 | 0.03 |
| CO[C@@H]1[C@@H](O[C@H]2CC[C@H](OC)[C@@H](C)O2)[C@H](C)[C@](CC(=O)[O-])(OC)O[C@H]1[C@H](C)[C@H]1O[C@@]2(CC[C@@](C)([C@H]3CC[C@@](C)([C@@H]4O[C@@H]([C@H]5O[C@](C)(O)[C@H](C)C[C@@H]5C)C[C@@H]4O[C@H]4CC[C@H](OC)[C@@H](C)O4)O3)O2)C[C@H](O)[C@H]1C.[Na+] | 120 | – |
| CO[C@@H]1[C@@H](O[C@H]2CC[C@H](OC)[C@@H](C)O2)[C@H](C)[C@@](O)(CC(=O)[O-])O[C@H]1[C@H](C)[C@H]1O[C@@]2(CC[C@@](C)([C@H]3CC[C@@](C)([C@@H]4O[C@@H]([C@H]5O[C@](C)(OC)[C@H](C)C[C@@H]5C)C[C@@H]4O[C@H]4CC[C@H](OC)[C@@H](C)O4)O3)O2)C[C@H](O)[C@H]1C.[Na+] | 50 | 0.02 |
| CO[C@@H]1[C@@H](O[C@H]2CC[C@H](OC)[C@@H](C)O2)[C@H](C)[C@@](O)(CC(=O)[O-])O[C@H]1[C@H](C)[C@H]1O[C@@]2(CC[C@@](C)([C@H]3CC[C@@](C)([C@@H]4O[C@@H]([C@@H](O)[C@@H](C)C[C@@H](C)C(C)(C)O)C[C@@H]4O[C@H]4CC[C@H](OC)[C@@H](C)O4)O3)O2)C[C@H](O)[C@H]1C.[Na+] | >120 | 0.03 |
| C=CCC(C(=O)[O-])[C@@]1(O)O[C@@H]([C@H](C)[C@H]2O[C@@]3(CC[C@@](C)([C@H]4CC[C@@](C)([C@@H]5O[C@@H]([C@H]6O[C@](C)(O)[C@H](C)C[C@@H]6C)C[C@@H]5O[C@H]5CC[C@H](OC)[C@@H](C)O5)O4)O3)C[C@H](O)[C@H]2C)[C@H](OC)[C@@H](O[C@H]2CC[C@H](OC)[C@@H](C)O2)[C@@H]1C.[Na+] (stereo partly drawn) | 60 | 0.01 |
| CCC(C(=O)[O-])[C@@]1(O)O[C@@H]([C@H](C)[C@H]2O[C@@]3(CC[C@@](C)([C@H]4CC[C@@](C)([C@@H]5O[C@@H]([C@H]6O[C@](C)(O)[C@H](C)C[C@@H]6C)C[C@@H]5O[C@H]5CC[C@H](OC)[C@@H](C)O5)O4)O3)C[C@H](O)[C@H]2C)[C@H](OC)[C@@H](O[C@H]2CC[C@H](OC)[C@@H](C)O2)[C@@H]1C.[Na+] (stereo partly drawn) | 30 | – |
| CCCC(C(=O)[O-])[C@@]1(O)O[C@@H]([C@H](C)[C@H]2O[C@@]3(CC[C@@](C)([C@H]4CC[C@@](C)([C@@H]5O[C@@H]([C@H]6O[C@](C)(O)[C@H](C)C[C@@H]6C)C[C@@H]5O[C@H]5CC[C@H](OC)[C@@H](C)O5)O4)O3)C[C@H](O)[C@H]2C)[C@H](OC)[C@@H](O[C@H]2CC[C@H](OC)[C@@H](C)O2)[C@@H]1C.[Na+] (stereo partly drawn) | 60 | 0.01 |
| CO[C@@H]1[C@@H](O[C@H]2CC[C@H](OC)[C@@H](C)O2)[C@H](C)[C@@](O)(CC(=O)[O-])O[C@H]1[C@H](C)[C@H]1O[C@@]2(CC[C@@](C)([C@H]3CC[C@@](C)([C@@H]4O[C@@H]([C@@H](O)[C@@H](C)C[C@@H](C)[C@@H](C)O)C[C@@H]4O[C@H]4CC[C@H](OC)[C@@H](C)O4)O3)O2)C[C@H](O)[C@H]1C.[Na+] | 80 | 0.05 |
| CO[C@@H]1[C@@H](O)[C@H](C)[C@@](O)(CC(=O)[O-])O[C@H]1[C@H](C)[C@H]1O[C@@]2(CC[C@@](C)([C@H]3CC[C@@](C)([C@@H]4O[C@@H]([C@H]5O[C@](C)(O)[C@H](C)C[C@@H]5C)C[C@@H]4O)O3)O2)C[C@H](O)[C@H]1C.[Na+] | >50 | > 1 |
| C#CCC(C(=O)[O-])[C@@]1(O)O[C@@H]([C@H](C)[C@H]2O[C@@]3(CC[C@@](C)([C@H]4CC[C@@](C)([C@@H]5O[C@@H]([C@H]6O[C@](C)(O)[C@H](C)C[C@@H]6C)C[C@@H]5O[C@H]5CC[C@H](OC)[C@@H](C)O5)O4)O3)C[C@H](O)[C@H]2C)[C@H](OC)[C@@H](O[C@H]2CC[C@H](OC)[C@@H](C)O2)[C@@H]1C.[Na+] (stereo in doubt; 2e) | >60 | – |
| C#CCC(C(=O)[O-])[C@@]1(O)O[C@@H]([C@H](C)[C@H]2O[C@@]3(CC[C@@](C)([C@H]4CC[C@@](C)([C@@H]5O[C@@H]([C@H]6O[C@](C)(O)[C@H](C)C[C@@H]6C)C[C@@H]5O[C@H]5CC[C@H](OC)[C@@H](C)O5)O4)O3)C[C@H](O)[C@H]2C)[C@H](OC)[C@@H](O[C@H]2CC[C@H](OC)[C@@H](C)O2)[C@@H]1C.[Na+] (stereo in doubt; 2f) | 60 | 0.01 |
| CO[C@@H]1[C@@H](O[C@H]2CC[C@H](OC)[C@@H](C)O2)[C@H](C)[C@@](O)(CC(=O)[O-])O[C@H]1[C@H](C)[C@H]1O[C@@]2(CC[C@@](C)([C@H]3CC[C@@](C)([C@@H]4O[C@@H]([C@H]5O[C@](C)(O)[C@H](C)C[C@@H]5C)C[C@@H]4O[C@H]4CC[C@H](OC)[C@@H](C)O4)O3)O2)C[C@H](O)[C@H]1C.[Na+] [IONOPHORE] | 15 | 0.03 |
| CO[C@@H]1[C@@H](O)[C@H](C)[C@@](O)(CC(=O)[O-])O[C@H]1[C@H](C)[C@H]1O[C@@]2(CC[C@@](C)([C@H]3CC[C@@](C)([C@@H]4O[C@@H]([C@H]5O[C@](C)(O)[C@H](C)C[C@@H]5C)C[C@@H]4O[C@H]4CC[C@H](OC)[C@@H](C)O4)O3)O2)C[C@H](O)[C@H]1C.[Na+] [SEMDURAMICIN SODIUM] | 25 | 0.03 |
